From ChEMBL document CHEMBL3627689, “Structural design, synthesis and pharmacological evaluation of 4-thiazolidinones against Trypanosoma cruzi” (Bioorg Med Chem, 2015)
Calls of active or inactive are those of the source. No cut-off for these calls is given here.

Legend:
Trypanosoma cruzi [1] = assay: Antiparasitic activity against bloodstream trypomastigote stage of Trypanosoma cruzi Y assessed as parasite viability after 24 hrs by Neubauer chamber analysis; assay type: functional, organism-based
In short: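 Y strain bloodstream trypomastigotes were harvested from infected LLC-MK2 cell supernatants. They were exposed to compounds at five concentrations for 24 h at 37 °C, 5% CO₂. Viable parasites were counted in a Neubauer chamber by motility. Inhibition was calculated relative to untreated cultures, and IC50 was derived by non-linear regression.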

[2] = Cytotoxicity against mouse J774 cells assessed as cell viability after 72 hrs by Alamar Blue assay; assay type: cell-based
In short: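 J774 macrophages were plated at 5 × 10⁴ cells/mL in RPMI + 10% FBS with gentamycin and grown 24 h at 37 °C, 5% CO₂. Compounds in DMSO (final <1%) were added at six concentrations (0.41–100 µM) in triplicate for 72 h. Viability was read by AlamarBlue at 570/600 nm after 6 h. CC50 came from three independent experiments, with gentian violet as positive control.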

[3] = target: Cruzipain (Trypanosoma cruzi) (UniProt P25779); assay: Competitive inhibition of Trypanosoma cruzi Cruzain using Z-FR-AMC as substrate at 100 uM preincubated for 10 mins followed by substrate addition measured every 12 secs for 5 mins by fluorescence assay relative to control
Chain of Cruzipain (Trypanosoma cruzi) (P25779 123-467 limits assumed): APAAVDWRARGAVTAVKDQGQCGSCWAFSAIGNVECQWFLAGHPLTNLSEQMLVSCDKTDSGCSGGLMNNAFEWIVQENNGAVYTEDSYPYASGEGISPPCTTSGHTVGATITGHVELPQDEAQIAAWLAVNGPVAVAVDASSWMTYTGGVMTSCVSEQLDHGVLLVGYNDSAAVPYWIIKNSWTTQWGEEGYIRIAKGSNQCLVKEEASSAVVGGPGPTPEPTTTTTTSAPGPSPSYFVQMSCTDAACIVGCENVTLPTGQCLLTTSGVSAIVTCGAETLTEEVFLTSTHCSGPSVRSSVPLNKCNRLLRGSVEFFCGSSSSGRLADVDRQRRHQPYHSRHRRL

[4] = Selectivity index, ratio of CC50 for mouse J774 cells to IC50 for bloodstream trypomastigote stage of Trypanosoma cruzi Y
Trypanosoma cruzi [5] = assay: Antiparasitic activity against amastigote stage of Trypanosoma cruzi Y in BALB/c mouse macrophages assessed as decrease in number of infected cells at 50 uM incubated for 6 hrs by Giemsa staining-based optical microscopic analysis; assay type: functional, organism-based
In short: (§1)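 Thioglycolate-elicited peritoneal macrophages from BALB/c mice, 2 × 10⁵ cells/well on coverslips in RPMI + 10% FBS for 24 h, then infected with Y strain trypomastigotes (10 per macrophage) for 2 h. Free parasites washed off. Compounds added at 50 µM for 6 h, medium replaced, 3 days further culture. Methanol fixation, Giemsa staining, 100 cells counted per slide. Triplicate, two independent experiments.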

Trypanosoma cruzi [6] = assay: Antiparasitic activity against amastigote stage of Trypanosoma cruzi Y in BALB/c mouse macrophages assessed as decrease in number of intracellular amastigotes at 50 uM incubated for 6 hrs by Giemsa staining-based optical microscopic analysis; assay type: functional, organism-based; in short: as §1
Trypanosoma cruzi [7] = assay: Antiparasitic activity against amastigote stage of Trypanosoma cruzi Y in BALB/c mouse macrophages assessed as decrease in number of intracellular amastigotes incubated for 6 hrs by Giemsa staining-based optical microscopic analysis; assay type: functional, organism-based
In short: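 Peritoneal BALB/c macrophages (thioglycolate-elicited) were infected with Y strain trypomastigotes at 10:1 for 2 h and washed. Compounds at five concentrations (1–50 µM) were applied for 6 h, followed by fresh medium and 3 days of culture. Amastigotes per 100 macrophages were counted after Giemsa staining.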

Trypanosoma cruzi [8] = assay: Potency index, ratio of benznidazole IC50 to compound IC50 for bloodstream trypomastigote stage of Trypanosoma cruzi Y; assay type: functional
Trypanosoma cruzi [9] = assay: Potency index, ratio of benznidazole IC50 to compound IC50 for amastigote stage of Trypanosoma cruzi Y in BALB/c mouse macrophages; assay type: functional
Leishmania = assay: Antiparasitic activity against Leishmania; assay type: functional
Trypanosoma cruzi [10] = assay: Antichagasic activity against Trypanosoma cruzi; assay type: functional
Trypanosoma cruzi [11] = assay: Antiparasitic activity against bloodstream trypomastigote stage of Trypanosoma cruzi Y infected in BALB/c mouse assessed as reduction of parasitemia at 100 mg/kg, po qd administered for 5 days measured on day 10 post infection relative to vehicle-treated control; assay type: functional; design: scale not given: the % may be the effect or the level left
In short: (§2)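 Female BALB/c mice (6 per group, randomized) were infected with 10⁴ Y strain trypomastigotes. They were dosed orally at 100 mg/kg once daily for 5 days starting day 5 post-infection. Parasitemia was counted as trypomastigotes in fresh blood. Reduction = (vehicle mean − treated mean)/vehicle mean × 100%.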

Trypanosoma cruzi [12] = assay: Antiparasitic activity against bloodstream trypomastigote stage of Trypanosoma cruzi Y infected in BALB/c mouse assessed as reduction of parasitemia at 100 mg/kg, po qd administered for 5 days measured on day 12 post infection relative to vehicle-treated control; assay type: functional; design: scale not given: the % may be the effect or the level left; in short: as §2
Trypanosoma cruzi [13] = assay: Antiparasitic activity against bloodstream trypomastigote stage of Trypanosoma cruzi Y infected in BALB/c mouse assessed as increase in survival rate by measuring mortality at 100 mg/kg, po qd administered for 5 days measured until 30 days; assay type: functional, organism-based
In short: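 Female BALB/c mice (6 per group) were infected with 10⁴ Y strain trypomastigotes. From day 5 post-infection they received 100 mg/kg orally once daily for 5 days. Controls were vehicle (untreated infected) and benznidazole 100 mg/kg. Survival was followed for 30 days after infection in one experiment.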

Mus musculus = assay: Toxicity in BALB/c mouse infected with bloodstream trypomastigote stage of Trypanosoma cruzi Y assessed as body weight loss at 100 mg/kg, po qd administered for 5 days; assay type: organism-based; settings: in vivo, 120 h

| IC50 (Trypanosoma cruzi [1]) [µM] | inhibition [3] [%] | Structure (SMILES) | CC50 at 72 h [2] [µM] | Ratio CC50/IC50 [4] | further results |
| --- | --- | --- | --- | --- | --- |
| > 50 | 38 | C/C(=N\N=C1\SC(C(C)C)C(=O)N1C)c1ccc(Cl)c(Cl)c1 (centres undefined) | > 100 | – | – |
| 48.5 | 20 | CCC1S/C(=N/N=C(\C)c2ccc(Cl)c(Cl)c2)N(C)C1=O (centres undefined) | > 100 | >2 | – |
| > 50 | 61 | C/C(=N\N=C1/NC(=O)C(c2ccccc2)S1)c1ccc(Cl)c(Cl)c1 (centres undefined) | 96.9 | – | – |
| 4.2 | 43 | C/C(=N\N=C1\SC(C)C(=O)N1c1ccccc1)c1ccc(Cl)c(Cl)c1 (centres undefined) | 26.1 | 6 | Activity (Trypanosoma cruzi [5]): Active; Activity (Trypanosoma cruzi [6]): Active; IC50 (Trypanosoma cruzi [7]): 5.9 µM; Ratio IC50 (Trypanosoma cruzi [8]): 2; Ratio IC50 (Trypanosoma cruzi [9]): 2 |
| – | – | O=C(N[C@@H](Cn1ccnc1)c1ccc(-c2ccc(F)cc2)cc1F)c1ccc(-c2nnc(-c3ccccc3)o2)cc1 | – | – | Activity (Leishmania): 89%; Activity (Trypanosoma cruzi [10]): 100% |
| 1.7 | 23 | C/C(=N\N=C1\SC(C(C)C)C(=O)N1c1ccccc1)c1ccc(Cl)c(Cl)c1 (centres undefined) | > 100 | >58 | Activity (Trypanosoma cruzi [5]): Active; Activity (Trypanosoma cruzi [6]): Active; IC50 (Trypanosoma cruzi [7]): 3.1 µM; Activity (Trypanosoma cruzi [11]): 86.7%; Activity (Trypanosoma cruzi [12]): 97.1%; Activity (Trypanosoma cruzi [13]): Active; Ratio IC50 (Trypanosoma cruzi [8]): 6; Ratio IC50 (Trypanosoma cruzi [9]): 4; Activity (Mus musculus): Non-toxic |
| > 50 | 32 | C/C(=N\N=C1\SC(C)C(=O)N1C)c1ccc(Cl)c(Cl)c1 (centres undefined) | > 100 | – | – |
| > 50 | 0 | C/C(=N\N=C1\SCC(=O)N1C)c1ccc(Cl)c(Cl)c1 | > 100 | – | – |
| > 50 | 43 | C/C(=N\N=C1\SCC(=O)N1c1ccccc1)c1ccc(Cl)c(Cl)c1 | > 100 | – | – |
| 41.5 | 29 | C/C(=N\N=C1\SC(c2ccccc2)C(=O)N1C)c1ccc(Cl)c(Cl)c1 (centres undefined) | 97.6 | – | – |
| – | – | CN(C)c1ccc(C(=C2C=CC(=[N+](C)C)C=C2)c2ccc(N(C)C)cc2)cc1 [GENTIAN VIOLET] | 0.45 | – | – |
| 11.2 | 28 | CNC(=S)N/N=C(\C)c1ccc(Cl)c(Cl)c1 | > 100 | – | – |
| 17.7 | 27 | C/C(=N\N=C1\SC(c2ccccc2)C(=O)N1c1ccccc1)c1ccc(Cl)c(Cl)c1 (centres undefined) | 27.1 | 1.5 | – |
| 49.5 | 49 | C/C(=N\N=C1/NC(=O)C(C)S1)c1ccc(Cl)c(Cl)c1 (centres undefined) | > 100 | >2 | – |
| 2.9 | 24 | CCC1S/C(=N/N=C(\C)c2ccc(Cl)c(Cl)c2)N(c2ccccc2)C1=O (centres undefined) | 23.3 | 8 | Activity (Trypanosoma cruzi [5]): Active; Activity (Trypanosoma cruzi [6]): Active; IC50 (Trypanosoma cruzi [7]): 3.2 µM; Ratio IC50 (Trypanosoma cruzi [8]): 3; Ratio IC50 (Trypanosoma cruzi [9]): 4 |
| > 50 | 0 | C/C(=N\NC(=S)Nc1ccccc1)c1ccc(Cl)c(Cl)c1 | > 100 | – | – |
| 7.1 | 85 | C/C(=N\N=C(\N)S)c1ccc(Cl)c(Cl)c1 | 13.4 | 1.7 | – |
| > 50 | 54 | C/C(=N\N=C1/NC(=O)CS1)c1ccc(Cl)c(Cl)c1 | 76.5 | – | – |
| > 50 | 49 | CCC1S/C(=N/N=C(\C)c2ccc(Cl)c(Cl)c2)NC1=O (centres undefined) | 76.7 | – | – |
| 16.9 | 49 | C/C(=N\N=C1/NC(=O)C(C(C)C)S1)c1ccc(Cl)c(Cl)c1 (centres undefined) | > 100 | >5.9 | – |
| – | – | O=C(N[C@@H](Cn1ccnc1)c1ccc(Cl)cc1Cl)c1ccc(-c2nnc(-c3ccccc3)o2)cc1 | – | – | Activity (Leishmania): 60% |

| Structure (SMILES) | IC50 (Trypanosoma cruzi [1]) [µM] | inhibition [3] [%] | CC50 at 72 h [2] [µM] | Ratio CC50/IC50 [4] | further results |
| --- | --- | --- | --- | --- | --- |
| O=C(Cn1ccnc1[N+](=O)[O-])NCc1ccccc1 [BENZNIDAZOLE] | 10.6 | – | > 100 | >9.4 | Activity (Trypanosoma cruzi [5]): Active; Activity (Trypanosoma cruzi [6]): Active; Activity (Trypanosoma cruzi [11]): >99%; Activity (Trypanosoma cruzi [12]): >99%; Activity (Trypanosoma cruzi [13]): Active; Activity (Mus musculus): Non-toxic |
